Each structure is given as a SMILES string. Activity calls are given as the source filed them. The calls are words filed in the database; no cut-off is given here.

The species entered for one data set is Oryctolagus cuniculus. In words: Inhibition of cap-independent HCV-IRES-induced translation in rabbit reticulocyte lysate at 500 nM after 1.5 hrs by luciferase reporter gene assay. The data set is classed as functional. An outline of the steps:
(§1)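 Capped bicistronic reporter mRNA: cap-dependent firefly luciferase first cistron, HCV IRES-driven Renilla second cistron. Transcribed in vitro with SP6 from the BamHI-linearised plasmid. 200 ng RNA translated in rabbit reticulocyte lysate with 70 mM KCl, 2 mM DTT, RNasin and compound in DMSO (5% v/v final), 30 °C for 1.5 h. Dual luciferase readout. Duplicates, 4 independent assays, mean IC50 by curve fit.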
In general terms: A reporter such as luciferase makes a cellular process visible.

Data set [1] in a line: Binding affinity to eIF4A1/2 in rabbit reticulocyte lysate assessed as inhibition of cap-dependent translation after 1.5 hrs by dual luciferase reporter gene assay. Details: species or system Oryctolagus cuniculus. An outline of the steps: as §1
Data set [2] concerns the target T1, DNA polymerase subunit gamma-1 (Homo sapiens, UniProt P54098).
T1 sequence (P54098 whole entry): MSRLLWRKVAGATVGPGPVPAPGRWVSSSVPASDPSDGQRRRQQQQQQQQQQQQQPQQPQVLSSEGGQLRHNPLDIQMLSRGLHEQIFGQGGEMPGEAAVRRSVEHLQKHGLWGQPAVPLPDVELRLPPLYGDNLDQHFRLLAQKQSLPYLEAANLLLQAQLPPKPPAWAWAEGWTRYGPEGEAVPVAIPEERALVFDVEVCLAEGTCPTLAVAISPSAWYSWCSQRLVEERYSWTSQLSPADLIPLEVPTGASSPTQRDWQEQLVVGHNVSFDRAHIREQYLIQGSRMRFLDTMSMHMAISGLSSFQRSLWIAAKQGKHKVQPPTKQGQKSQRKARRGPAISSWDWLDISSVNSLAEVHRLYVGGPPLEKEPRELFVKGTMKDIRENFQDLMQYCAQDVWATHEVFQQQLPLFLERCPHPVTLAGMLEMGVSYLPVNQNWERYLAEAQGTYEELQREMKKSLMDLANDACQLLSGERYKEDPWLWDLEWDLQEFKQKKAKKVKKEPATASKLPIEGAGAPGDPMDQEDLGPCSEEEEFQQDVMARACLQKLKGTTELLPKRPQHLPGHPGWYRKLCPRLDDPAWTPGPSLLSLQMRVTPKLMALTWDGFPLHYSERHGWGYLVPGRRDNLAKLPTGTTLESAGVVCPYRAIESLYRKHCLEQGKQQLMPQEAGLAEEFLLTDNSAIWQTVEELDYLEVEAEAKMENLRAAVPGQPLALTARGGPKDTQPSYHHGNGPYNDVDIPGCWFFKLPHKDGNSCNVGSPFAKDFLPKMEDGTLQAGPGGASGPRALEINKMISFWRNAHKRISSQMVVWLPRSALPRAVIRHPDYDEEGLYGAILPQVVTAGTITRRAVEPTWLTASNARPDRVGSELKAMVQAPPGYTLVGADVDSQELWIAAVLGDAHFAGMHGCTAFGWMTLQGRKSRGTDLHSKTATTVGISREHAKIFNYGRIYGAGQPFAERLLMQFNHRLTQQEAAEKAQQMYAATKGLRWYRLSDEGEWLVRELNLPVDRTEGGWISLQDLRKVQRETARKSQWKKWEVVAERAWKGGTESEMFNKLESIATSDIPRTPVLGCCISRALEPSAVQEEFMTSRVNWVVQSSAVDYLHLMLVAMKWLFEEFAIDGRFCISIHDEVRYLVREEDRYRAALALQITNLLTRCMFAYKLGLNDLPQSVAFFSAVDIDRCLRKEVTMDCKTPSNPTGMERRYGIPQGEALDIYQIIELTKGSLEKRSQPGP
In words: Inhibition of DNA polymerase-gamma (unknown origin) assessed as incorporation of Br(d)UTP by colorimetric analysis.

Data set [3] in a line: Half life in RPMI media at 1 uM by HPLC analysis. The data set is classed as physicochemical. An outline of the steps:
(§2)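 Compound added from DMSO stock to pre-heated RPMI 1640 (1.8 mL) plus 0.2 mL human AB male serum or FBS, or to 2 mL RPMI alone, at final 1 or 10 μM. Samples analysed by HPLC at pH 9.5 (formic acid/ammonia in acetonitrile/water), with conversion taken from the substrate/internal standard peak ratio. Run in triplicate; half-lives ± SD.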

Data set [4] in a line: Half life in RPMI media at 10 uM by HPLC analysis in presence of fetal bovine serum. The data set is classed as ADME. Conditions: cattle. An outline of the steps:
as §2

The nature of data set [5]: Half life in RPMI media at 1 uM by HPLC analysis in presence of fetal bovine serum. The format is ADME. Conditions: cattle. An outline of the steps: as §2
The test system of the next data set is HeLa. In words: Antiproliferative activity against human HeLa cells assessed as DNA synthesis level after 24 hrs by thymidine incorporation assay. The data set is classed as functional, cell-based. An outline of the steps: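 Cells kept at 37 °C, 5% CO2 with penicillin-streptomycin and 10% FBS. Adherent lines seeded at 2000 cells/well and left to recover overnight; Jurkat seeded at 5000 cells/well with no recovery period. Compound added in DMSO (0.1% final, vehicle-only control) at 0.001–100 nM over 10 wells. DNA synthesis read out after 24 h. Mean IC50 from at least 3 independent assays.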
(Uptake of a labelled nucleoside into DNA is a usual measure of proliferation.)

Data set [6] in a line: Selectivity ratio of IC50 for MEF to IC50 for human SK-MEL-2 cells. The data set is classed as cell-based. Conditions: mouse (MEF) and human (SK-MEL-2 cells), MEF and SK-MEL-2 cells; read-out: Ratio IC50.

As to `CC(/C=C/C(C)=C/[C@@H]1Cc2nc(cs2)CCCCC(=O)O[C@@H](C)C/C(C)=C/C=C\C(=O)O1)=C\CN(C)C`, the inhibition entry in the data set filed under Oryctolagus cuniculus was “inactive”. Moreover, the IC50 in data set [1] is 21.5 nM; in data set [2] it was 3000 nM; in the data set with HeLa it was 4.5 nM. Besides, the t1/2 in data set [3] was 5.11 h; in data set [4], 12.5 h; in data set [5], 19.9 h. Also, the selectivity ratio in data set [6] turned out to be 5.

A word on the IC50: it is the concentration that inhibits the measured activity by half.
